The results in this text go back to ChEMBL document CHEMBL1143790, “Effect of substituents on diarylmethanes for antitubercular activity” (2007).

As a reminder, the MIC is the smallest concentration in the dilution series that meets the test's criterion for growth inhibition.

Holding throughout (type): functional
Test [1] concerns Mycobacterium tuberculosis. The experiment in a line: Antitubercular activity against Mycobacterium tuberculosis H37Rv by MABA assay.
Test [2] deals with Mycobacterium tuberculosis. The experiment in a line: Antitubercular activity against Mycobacterium tuberculosis H37Rv by microdilution method. The essentials: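 Agar microdilution: serial two-fold compound dilutions in 7H10 agar, with H37Rv as test organism. MIC was the concentration completely inhibiting growth and colony-forming ability of M. tuberculosis.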
The test system of test [3] is Mycobacterium tuberculosis. The experiment in a line: Antitubercular activity against Mycobacterium tuberculosis H37Rv by BACTEC method. The essentials: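 Radiometric BACTEC 12B (7H12) broth; compounds from 1 mg/mL DMSO stock, DMSO-only controls, isoniazid and rifampin references. H37Rv inoculated at 10⁴–10⁵ CFU/mL, plus 1:100-diluted inoculum control. Incubated at 37 °C with daily GI readings until the 1:100 control reached GI 30. MIC was the concentration giving a final GI below the 1:100 control ([…] inhibition).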

The nature of test [4]: Selectivity index, IC50 for vero cells to MIC for Mycobacterium tuberculosis H37Rv.

Converted amounts (≈) assume the structure as drawn.

`COc1ccc(C(c2ccc(OCCN(C)C)cc2)c2cccnc2)cc1` (centres undefined): the MIC in test [1] and in test [2] was more than 25 µg/mL in each case.

As for `COc1ccc(C(c2ccc(OCCN3CCCCCC3)cc2)c2cn(S(=O)(=O)c3ccccc3)c3ccccc23)cc1` (centres undefined), the minimal inhibitory concentration (MIC) in test [1], in test [2] and in test [3] was 12.5 µg/mL (≈ 21 µM) throughout.

Turning to `COc1ccc(Cc2ccc(OCCN3CCCCC3)cc2)cc1`, the minimal inhibitory concentration (MIC) in test [1] and in test [2] was more than 25 µg/mL throughout.

Regarding `COc1ccc(C(c2ccc(OCCN(C)C)cc2)c2cc3ccccc3c3ccccc23)cc1` (centres undefined), the figures for the minimal inhibitory concentration (MIC) in test [1], in test [2] and in test [3] were 25 µg/mL (≈ 54.2 µM), 25 µg/mL (≈ 54.2 µM) and 12.5 µg/mL (≈ 27.1 µM), respectively.

As to `CCN(CC)CCOc1ccc(C(c2ccc(OC)cc2)c2cccnc2)cc1` (centres undefined), the MIC in test [1] is more than 25 µg/mL; in test [2], more than 25 µg/mL; in test [3], 12.5 µg/mL (≈ 32 µM).

Turning to `CN(C)CCOc1ccc(C(c2ccc(O)cc2)c2cc3ccccc3c3ccccc23)cc1` (centres undefined), the minimal inhibitory concentration (MIC) was 25 µg/mL (≈ 55.9 µM) in test [1], 12.5 µg/mL (≈ 27.9 µM) in test [2] and 12.5 µg/mL (≈ 27.9 µM) in test [3].

On to `COc1ccc(Cc2ccc(OCCN(C)C)cc2)cc1`, for which the MIC in test [1] and in test [2] was more than 25 µg/mL each time.

In the case of `COc1ccc(C(c2ccc(OCCN3CCCC3)cc2)c2cc3ccccc3c3ccccc23)cc1` (centres undefined), the MIC in test [1], in test [2] and in test [3] was 6.25 µg/mL (≈ 12.8 µM) each time. In test [4], the Selectivity index turned out to be 20.

Turning to `CCN(CC)CCOc1ccc(C(c2ccc(OC)cc2)c2cn(S(=O)(=O)c3ccccc3)c3ccccc23)cc1` (centres undefined), the MIC in test [1] and in test [2] was 12.5 µg/mL (≈ 22 µM) in each case.

Turning to `COc1ccc(C(c2ccc(OCCN(C)C)cc2)c2c3ccccc3cc3ccccc23)cc1` (centres undefined), the MIC in test [1] and in test [2] was 12.5 µg/mL (≈ 27.1 µM) throughout.

As to `Oc1ccc(C(c2ccc(OCCN3CCCCC3)cc2)c2cc3ccccc3c3ccccc23)cc1` (centres undefined), the MIC in test [1] was 25 µg/mL (≈ 51.3 µM); in test [2], 12.5 µg/mL (≈ 25.6 µM); in test [3] it was 12.5 µg/mL (≈ 25.6 µM).

`COc1ccc(C(c2ccc(OCCN3CCCCC3)cc2)c2cc3ccccc3c3ccccc23)cc1` (centres undefined): the MIC in test [1], in test [2] and in test [3] was 6.25 µg/mL (≈ 12.5 µM) throughout. Further, in test [4], the Selectivity index was 10.

For the molecule `CCN(CC)CCOc1ccc(C(c2ccc(O)cc2)c2cc3ccccc3c3ccccc23)cc1` (centres undefined), the minimum inhibitory concentration (MIC) in test [1] came to 25 µg/mL (≈ 52.6 µM); in test [2] it was 12.5 µg/mL (≈ 26.3 µM); in test [3], 12.5 µg/mL (≈ 26.3 µM).

On to `COc1ccc(C(c2ccc(OCCN3CCCC3)cc2)c2cn(S(=O)(=O)c3ccccc3)c3ccccc23)cc1` (centres undefined), for which the minimum inhibitory concentration (MIC) in test [1] and in test [2] was 12.5 µg/mL (≈ 22.1 µM) in each case.

With `COc1ccc(C(c2ccc(OCCN3CCCC3)cc2)c2cccnc2)cc1` (centres undefined), the MIC in test [1] was more than 25 µg/mL; in test [2] it was more than 25 µg/mL; in test [3] it was 12.5 µg/mL (≈ 32.2 µM).

As for `CCN(CC)CCOc1ccc(C(c2ccc(OC)cc2)c2cc3ccccc3c3ccccc23)cc1` (centres undefined), the MIC in test [1], in test [2] and in test [3] was 6.25 µg/mL (≈ 12.8 µM) each time. The molecule further showed a Selectivity index in test [4] of 20.

As to `COc1ccc(C(c2ccc(OCCN3CCCCC3)cc2)c2cccnc2)cc1` (centres undefined), the values for the MIC in test [1], in test [2] and in test [3] were more than 25 µg/mL, more than 25 µg/mL and 12.5 µg/mL (≈ 31.1 µM), respectively.

Take `COc1ccc(C(c2ccc(OCCN(C)C)cc2)c2cn(S(=O)(=O)c3ccccc3)c3ccccc23)cc1` (centres undefined): the MIC in test [1] was more than 25 µg/mL; in test [2], more than 12.5 µg/mL.

Regarding `COc1ccc(C(c2ccc(OCCN3CCCCC3)cc2)c2cn(S(=O)(=O)c3ccccc3)c3ccccc23)cc1` (centres undefined), the MIC in test [1], in test [2] and in test [3] was 6.25 µg/mL (≈ 10.8 µM) in each case. In addition, in test [4], the Selectivity index is recorded as 10.
